Data: ChEMBL document CHEMBL4680100, “Revisiting the SAR of the Antischistosomal Aryl Hydantoin (Ro 13-3978)” (J Med Chem, 2016)
In brackets after ≈: the same amount, converted by molar mass.

Key:
Androgen receptor = molecular target: T1, Androgen receptor (Homo sapiens, UniProt P10275)
T1 sequence (P10275 whole entry): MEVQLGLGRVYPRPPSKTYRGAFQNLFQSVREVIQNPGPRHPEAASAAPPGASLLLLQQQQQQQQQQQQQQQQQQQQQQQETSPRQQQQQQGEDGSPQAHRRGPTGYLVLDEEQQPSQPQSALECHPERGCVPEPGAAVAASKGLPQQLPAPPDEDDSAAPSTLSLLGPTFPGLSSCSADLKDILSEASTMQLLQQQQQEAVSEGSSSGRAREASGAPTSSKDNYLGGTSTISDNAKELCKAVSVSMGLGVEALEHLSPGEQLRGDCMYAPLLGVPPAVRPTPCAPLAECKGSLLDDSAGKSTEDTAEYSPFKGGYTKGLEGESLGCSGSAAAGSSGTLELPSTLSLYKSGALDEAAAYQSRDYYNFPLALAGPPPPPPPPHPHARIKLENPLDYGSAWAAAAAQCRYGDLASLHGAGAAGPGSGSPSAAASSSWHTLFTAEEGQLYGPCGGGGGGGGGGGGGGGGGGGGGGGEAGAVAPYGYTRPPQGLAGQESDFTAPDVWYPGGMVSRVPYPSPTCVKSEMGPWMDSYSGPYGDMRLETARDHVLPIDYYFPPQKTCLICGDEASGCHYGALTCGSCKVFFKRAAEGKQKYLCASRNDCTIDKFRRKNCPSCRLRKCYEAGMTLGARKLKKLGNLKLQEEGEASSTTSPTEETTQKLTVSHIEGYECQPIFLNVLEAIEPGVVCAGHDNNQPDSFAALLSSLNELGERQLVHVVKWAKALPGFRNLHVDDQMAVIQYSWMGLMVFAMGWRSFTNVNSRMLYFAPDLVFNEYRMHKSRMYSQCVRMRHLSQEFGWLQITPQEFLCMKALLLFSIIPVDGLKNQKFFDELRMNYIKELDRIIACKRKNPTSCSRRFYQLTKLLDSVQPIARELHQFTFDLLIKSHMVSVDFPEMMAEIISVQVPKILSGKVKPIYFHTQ

[1] = Kinetic solubility of compound at pH 6.5 phosphate buffer by nephelometry; format: physicochemical; details: read-out: Kinetic_solubility
[2] = Kinetic solubility of the compound in 0.01 M HCl at pH 2 by nephelometry; format: physicochemical; details: read-out: Kinetic_solubility
[3] = Intrinsic clearance in human liver microsome in presence of NADPH-regenerating system incubated over 60 mins by LC-MS analysis; details: microsomes, 1 h
Albumin = Albumin (Homo sapiens, UniProt P02768); assay: Protein binding in immobilized human serum albumin by HPLC analysis; format: ADME; details: isolated protein
In short: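 Binding estimated from gradient HPLC retention on a human albumin column, correlated against standard compounds of known protein binding.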

[4] = Octanol/water partition coefficient, logD of the compound at pH 7.4 by HPLC analysis
[5] = Intrinsic clearance in mouse liver microsome in presence of NADPH-regenerating system incubated over 60 mins by LC-MS analysis; details: microsomes, 1 h
L6 = assay: Cytotoxicity against rat L6 cells assessed as reduction in cell viability at up to 30 uM; format: cell-based
Schistosoma mansoni = assay: Antischistosomal activity against Schistosoma mansoni infected in NMRI mouse assessed as reduction in total worm burden at 100 mg/kg, po administered as single dose starting on day 49 post-infection and measured at 28 days post treatment relative to control; format: functional; design: scale not given: the % may be the effect or the level left; details: time 28 day
In short: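 S. mansoni-infected NMRI mice treated on day 49 post-infection with a single oral dose, dissolved or suspended in 7% v/v Tween 80, 3% v/v ethanol (10 mL/kg), five mice per group. Sacrificed and dissected 28 d post-treatment; worms counted to give total worm burden reduction versus untreated controls. Kruskal–Wallis test on medians, treatment versus control.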

Chain of Albumin (P02768 whole entry): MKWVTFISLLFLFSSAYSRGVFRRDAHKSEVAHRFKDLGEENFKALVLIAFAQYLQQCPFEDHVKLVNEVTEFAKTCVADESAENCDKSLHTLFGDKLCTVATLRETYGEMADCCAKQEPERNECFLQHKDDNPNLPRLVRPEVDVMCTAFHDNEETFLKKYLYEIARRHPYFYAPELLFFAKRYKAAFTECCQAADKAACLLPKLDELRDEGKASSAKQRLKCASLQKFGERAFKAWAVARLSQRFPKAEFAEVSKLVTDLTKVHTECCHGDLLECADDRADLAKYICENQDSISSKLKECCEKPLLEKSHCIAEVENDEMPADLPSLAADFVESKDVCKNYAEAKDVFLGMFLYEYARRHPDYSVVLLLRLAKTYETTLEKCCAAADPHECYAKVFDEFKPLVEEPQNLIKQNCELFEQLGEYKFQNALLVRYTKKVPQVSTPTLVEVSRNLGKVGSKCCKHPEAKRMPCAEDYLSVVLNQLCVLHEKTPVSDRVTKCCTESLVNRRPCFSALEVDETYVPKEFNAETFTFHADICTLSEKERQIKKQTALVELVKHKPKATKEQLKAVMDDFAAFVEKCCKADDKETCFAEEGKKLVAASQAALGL

| Structure (SMILES) | IC50 (Androgen receptor) [µM] | solubility kinetic [1] [µg/mL] | solubility kinetic [2] [µg/mL] | CLH [3] [µL/min/mg] | PPB (Albumin) [%] | logD [4] | CLH [5] [µL/min/mg] | Activity (L6) | Activity (Schistosoma mansoni) [%] |
| --- | --- | --- | --- | --- | --- | --- | --- | --- | --- |
| CC(C)(NC(=O)Nc1ccc(F)c(C(F)(F)F)c1)C(=O)O | 3.1 | > 100 | 25 (≈ 81.1 µM) | < 7 | 94.3 | 1.1 | < 7 | Non-Toxic | 67 |
| CC1(C)NC(=O)N(c2ccc(C(F)(F)F)nc2)C1=O | > 10 | > 100 | > 100 | < 7 | 18.3 | 1.8 | < 7 | Non-Toxic | 0 |
| CC1(C)NC(=O)N(Cc2ccc(F)c(C(F)(F)F)c2)C1=O | 4.2 | > 100 | 50 (≈ 164 µM) | 17 | 82.1 | 2.9 | 11 | Non-Toxic | 56 |
| O=C1NC2(CCCCC2)C(=O)N1c1ccc(F)c(C(F)(F)F)c1 | 4.2 | 3.1 (≈ 9.39 µM) | 3.1 (≈ 9.39 µM) | 25 | 74.9 | 3.5 | 122 | Non-Toxic | 42 |
| Cc1ccc(N2C(=O)NC(C)(C)C2=O)cc1C(F)(F)F | > 10 | > 100 | > 100 | < 7 | 64.8 | 2.8 | 16 | Non-Toxic | 4.8 |
| CC1(C)NC(=O)N(c2ccc(Cl)c(C(F)(F)F)c2)C1=O | 1.3 | > 100 | > 100 | < 7 | 79.6 | 3 | < 7 | Non-Toxic | 75 |
| CC1(C)NC(=O)C(c2ccc(F)c(C(F)(F)F)c2)C1=O (stereo unspecified) | > 10 | > 100 | 25 (≈ 86.4 µM) | < 7 | 93.3 | 0.5 | < 7 | Non-Toxic | 0 |
| CC1(C)NC(=O)N(c2cnccn2)C1=O | > 10 | > 100 | > 100 | < 7 | 5.8 | 0.3 | < 7 | Non-Toxic | 42 |
| CC1(C)C(=O)N(c2ccc(F)c(C(F)(F)F)c2)C(=O)N1CC#N | 0.29 | 25 (≈ 75.9 µM) | 25 (≈ 75.9 µM) |  | 48.2 | 3.4 |  | Non-Toxic | 91 |
| CC1(C)NC(=O)N(c2cccnc2)C1=O | 9.6 | > 100 | > 100 | < 7 | 6.6 | 0.2 | < 7 | Non-Toxic | 38 |
| CC1(C)CNC(=O)N(c2ccc(F)c(C(F)(F)F)c2)C1=O | 6.9 | 12.5 (≈ 41.1 µM) | 12.5 (≈ 41.1 µM) | 9 | 21.5 | 2.5 | 15 | Non-Toxic | 19 |
| CC1(C)CN(c2ccc(F)c(C(F)(F)F)c2)C(=O)N1 | 8.1 | 12.5 (≈ 45.3 µM) | 12.5 (≈ 45.3 µM) | < 7 | 78.3 | 3.2 | 30 | Non-Toxic | 59 |
| O=C1C2CCCN2C(=O)N1c1ccc(F)c(C(F)(F)F)c1 (stereo unspecified) | 3.5 | 25 (≈ 82.7 µM) | 25 (≈ 82.7 µM) | 30 | 46 | 3 | 144 | Non-Toxic | 0 |
| CC1(C)NC(=O)N(c2ccnc3ccccc23)C1=O | 1.3 | > 100 | > 100 | < 7 | 16.9 | 1.2 | < 7 | Non-Toxic | 17 |
| CC1(C)NC(=O)N(c2ccncc2)C1=O | 3.8 | > 100 | 50 (≈ 244 µM) | < 7 | 6.7 |  | 11 | Non-Toxic | 1.8 |
| CC1(C)C(=O)NC(=O)N1c1ccc(F)c(C(F)(F)F)c1 | 2.8 | 25 (≈ 86.1 µM) | 25 (≈ 86.1 µM) | < 7 | 67.1 | 2.5 | < 7 | Non-Toxic | 0 |
| CC1(C)CC(=O)N(c2ccc(F)c(C(F)(F)F)c2)C1=O | 0.91 | 12.5 (≈ 43.2 µM) | 12.5 (≈ 43.2 µM) | 11 | 42.5 | 3.4 | 10 | Non-Toxic | 42 |
| CC1(C)OC(=O)N(c2ccc(F)c(C(F)(F)F)c2)C1=O | 2.1 | 3.1 (≈ 10.6 µM) | 3.1 (≈ 10.6 µM) | 12 | 58.1 | 3.7 | 12 | Non-Toxic | 11 |
| O=C1CNC(=O)N1c1ccc(F)c(C(F)(F)F)c1 | 0.26 | > 100 | > 100 | < 7 | 43.6 | 2 | 13 | Non-Toxic | 0 |
| CC1(CO)NC(=O)N(c2ccc(F)c(C(F)(F)F)c2)C1=O (stereo unspecified) | 4.8 | 25 (≈ 81.6 µM) | 25 (≈ 81.6 µM) | < 7 | 34.3 | 1.9 | < 7 | Non-Toxic | 0 |
| CC1(C)CC(=O)N(c2ccc(F)c(C(F)(F)F)c2)C(=O)N1 | > 10 | 25 (≈ 82.2 µM) | 25 (≈ 82.2 µM) | < 7 | 15 | 2.4 | < 7 | Non-Toxic | 51 |
| CC1(C)NC(=O)N(c2ccc(F)c(C#N)c2)C1=O | 3.7 | > 100 | > 100 | < 7 | 14.6 | 1.7 | < 7 | Non-Toxic | 10 |
| CC1(C)NC(=O)N(c2ccc([N+](=O)[O-])c(C(F)(F)F)c2)C1=O [NILUTAMIDE] |  | 50 (≈ 158 µM) | 50 (≈ 158 µM) | < 7 | 70.3 | 3 | < 7 |  | 31 |
| O=C(C1CCCCC1)N1CC(=O)N2CCc3ccccc3C2C1 (stereo unspecified) [PRAZIQUANTEL] |  | > 100 | > 100 |  |  | 3 |  |  | 18 |
